Myeloid diff MLP = induction of myeloid progenitor differentiation, primary screen, cell-based, flow cytometry, MLPCN library; ER-HoxA9 myeloid progenitors, lysozyme-GFP differentiation; AID 624256, 2012; calls only at 10 µM; 360,000 tested, 1% active;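 active = normalized GFP-positive differentiation at or above the plate's own cutoff, the solvent-only control mean plus 3 SD; inconclusive = no clear call, values can overlap the other calls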;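 note: cells exposed to compound for four days before flow analysis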
SENP1 inh = human SENP1 catalytic domain inhibitors, primary screen, biochemical, FRET, uHTS. Sentrin-specific protease 1 (Homo sapiens), Q9P0U3. recombinant SENP1 catalytic domain, CyPet-SUMO1-YPet FRET cleavage. inhibition, % at 10 µM. 360,000 tested, 0.21% active. AID 624204, 2012;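 active = inhibition at least 30% at 10 µM, raw YFP signal under a set limit, fluorescence ratio 0.5 to 1.5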;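 note: 0% = enzyme with DMSO and 100% = no enzyme wells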
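Test system: human SENP1 catalytic domain; medium: Tris pH 8 buffer plus EDTA, NaCl, BME, BSA, NP40, catalase; incubation: 50 min reaction at room temperature; technique: FRET, CFP and YFP emission; controls: no-enzyme low control and enzyme-plus-DMSO high control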
VLA-4 inh = inhibition in human VLA-4 binding assay, primary screen, VLA-4 allosteric modulator project, MLPCN library, flow cytometry, VLA-4 expressing cells. Integrin alpha-4 (Homo sapiens), P13612. ligand binding flow cytometry. inhibition, % (about 7 µM as worked out from the volumes in the protocol). 330,000 tested, 0.2% active. AID 2557, 2010; in the data active = inhibition above about 50%
Platelet DG rel = inhibitors of platelet dense granule secretion, primary screen, cell-based, MLPCN, human platelets; human platelet-rich plasma, SFLLRN dense granule ATP release, luminescence; inhibition, %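 (compounds screened at 7.5 µM in platelet-rich plasma)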; 300,000 tested, 0.22% active;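 active = mean replicate score, as percent of positive control, at or above 50; inconclusive = mean below 50 but at least one replicate at or above 50; inactive = mean and every replicate below 50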
An asterisk follows results filed as active; i = inactive; ? = inconclusive; . = no result shown; + = active, no number. Most compounds without a hit are left out; they make up all but 1.5% or so of the library.

SMILES	Myeloid diff MLP	SENP1 inh	VLA-4 inh	Platelet DG rel
O=C(CCN1CCN(c2ccccc2)CC1)N/N=C/c1ccccc1O	i	-15	21	5
CCS(=O)(=O)Nc1cccc(C2=NN(S(C)(=O)=O)C(c3ccccc3)C2)c1 (stereo not given)	i	-22	-47	0
Oc1ccc(N=Nc2ccc3ccccc3c2)cc1	i	2	-1	54*
COc1ccccc1N(CC(=O)N1CCN(c2ccccc2)CC1)S(=O)(=O)c1ccc(C)cc1	i	0	-8	-2
Cc1ccc(S(=O)(=O)N2CCN(Cc3csc(C)n3)CC2)cc1	+	1	-9	-5
Cn1c(=O)oc2cc(S(=O)(=O)Nc3ccc(C(=O)O)cc3)ccc21	i	5	.	.
O=C(O)c1ccc(N/N=C/c2ccc3c(c2)OCO3)cc1	i	2	0	86*
OCC[C@@H]1C[C@@H](O)[C@H](O)[C@]2(OCCc3ccccc32)O1	i	3	17	6
CCCc1cc(-c2nc(N)ncc2-c2ccc3c(c2)OCCCO3)c(O)cc1OC	i	-1	-3	70*
O=C(COC(=O)c1ccc([N+](=O)[O-])o1)Nc1ncc(Cl)cc1Cl	i	-1	1	.
O=S(=O)(NCC(c1ccc2c(c1)OCO2)N1CCN(c2ccccc2)CC1)c1ccccc1 (stereo not given)	i	0	2	8
CCOC(=O)c1cc(-c2ccc(/C=C3/C(=O)N(c4ccc(C(=O)O)cc4)N=C3C)o2)ccc1Cl	+	1	17	5
CCOc1ccc(/C=C/C(=O)N2CCOCC2)cc1OC	i	-1	-9	3
COc1ccc(C(=O)NCCCNC(=O)c2cnccn2)cc1	i	-1	20	.
O=C(c1ccccc1)c1cc2ccc(O)cc2oc1=O	i	-28	-4	95*
CN1CCC[C@H]1CCNc1ccc2c(=O)c3ccccc3n(C)c2c1	+	-23	.	.
Cc1ccc(C(=O)NNC(=O)CCC(=O)NCc2ccccc2)cc1Br	+	0	9	.
N#CCN=C(c1ccccc1)c1ccccc1	i	0	0	.
COCCN(Cc1ccco1)C(=O)Cn1ncc2c(=O)oc3ccccc3c21	i	-1	-1	-3
COc1ccc(CCN(C)C(=O)c2ccc(C)c(S(=O)(=O)N3CCCCC3)c2)cc1OC	i	1	-12	.
Cn1cc(S(=O)(=O)N2CCc3ccccc32)cc1C(=O)Nc1ccc(Cl)cc1	i	-2	14	62*
C/C=C/C=C/C(=O)Nc1nccs1	i	-5	13	-9
CCCN(C(=O)c1cc(S(=O)(=O)N2CCCCCC2)ccc1OC)C1CCS(=O)(=O)C1 (stereo not given)	i	1	18	1
O=C(N/N=C/C(Br)=C/c1ccccc1)c1cnccn1	+	1	0	16
COc1ccc(N2CCN(C(=O)c3cccc(NS(=O)(=O)c4cccc(F)c4)c3)CC2)cc1	i	-1	.	-1
SMILES	Myeloid diff MLP	SENP1 inh	VLA-4 inh	Platelet DG rel
Nc1nc(=S)c2[nH]c(=S)[nH]c2[nH]1	?	-1	.	.
Cc1ccc(NS(=O)(=O)c2cc([N+](=O)[O-])ccc2NNC(=S)Nc2cc(C)ccc2C)c(C)c1	i	62*	-44	9
CC(=O)c1ccc(NC(=S)NCC(c2ccco2)N2CCCC2)cc1 (stereo not given)	+	-1	7	14
Cc1cccc(CN2C(=O)N/C(=C/c3ccc(C)s3)C2=O)c1	+	14	-59	-12
COc1ccccc1N1CCN(C(=O)c2ccc3ncsc3c2)CC1	+	1	.	.
O=C(N/N=C/c1ccc2c(c1)OCO2)c1ccc(COc2cccc3cccnc23)cc1	+	0	-10	13
CC(C)Cn1c(=O)[nH]c(=O)c2c(C(F)(F)F)cc(-c3ccccc3)nc21	i	0	-5	-2
COc1cc2c(cc1OC)C(c1ccccc1)N(C(=O)c1cccc(S(C)(=O)=O)c1)CC2 (stereo not given)	i	0	-8	7
CC1(C)C(O)=C(c2nc3ccccc3[nH]2)C(=N)N1c1ccccc1	+	-28	5	5
CN(C)c1ccc(/C=C/c2nc3ccccc3c(=O)n2-c2ccc(C(=O)O)cc2)cc1	+	-23	-133	2
CC(C)CCNC(=O)NC(=O)COC(=O)/C=C/c1cccc([N+](=O)[O-])c1	+	1	-15	-31
COc1ccc(CN(C)CC(=O)Nc2cccc3ccccc23)cc1F	i	2	-3	-1
CCN1CCN(c2cc(C)c3cc(NC(=S)N4CCCC(C)C4)ccc3n2)CC1 (stereo not given)	+	-36	2	5
Cc1ccc(-n2c(N)c(C#N)c(-c3ccccc3)c(C#N)c2=O)cc1	i	0	32	87*
Nc1ccc(S(=O)(=O)Nc2ccc(S(N)(=O)=O)cc2)cc1	i	2	-5	11
COc1ccccc1CNC(=O)COC(=O)C1CCN(S(=O)(=O)c2ccccc2)CC1	i	-1	-6	3
N#C/C(=C(/O)COC(=O)CSc1ccc(Cl)cc1)c1nc2ccccc2[nH]1	+	-60	-20	-52
CNC(=O)C(=O)Nc1ccc(C)cc1C	i	2	5	4
CCOC(=O)c1csc(NC(=O)CSc2nnnn2-c2ccc(OC)cc2)n1	i	3	9	2
CCCCC(=O)N/N=C/c1ccc(-c2ccc([N+](=O)[O-])cc2)o1	i	-35	-13	11
CCCc1nc2ccc(Cl)cn2c1Cc1ccc(C)cc1	i	-11	.	.
CC(NC(=O)C1CCN(S(=O)(=O)c2cccc3cccnc23)CC1)c1ccccc1 (stereo not given)	+	1	1	14
O=C(N1CCOCC1)N1CCN(S(=O)(=O)c2ccc(F)cc2)CC1	i	-1	12	-4
Cn1c2ccccc2c2cnn(CC(=O)Nc3ccc(F)cc3F)c(=O)c21	+	-3	11	5
COC(=O)c1ccccc1NC(=O)Nc1ccc2c(c1)OCO2	i	2	9	74*
SMILES	Myeloid diff MLP	SENP1 inh	VLA-4 inh	Platelet DG rel
CCCN1CCN(c2ncnc3c2nnn3Cc2ccccc2)CC1	+	1	14	-1
O=C(O)c1ccc(-c2ccc(/C=N/Nc3ccc([N+](=O)[O-])cc3)o2)cc1	+	-37	-103	13
O=C(NC(Cc1ccccc1)C(=O)O)/C(=C/c1cccc([N+](=O)[O-])c1)NC(=O)c1cccc(Br)c1 (stereo not given)	i	0	13	24
O=C(Oc1cccc2cccnc12)c1cccs1	+	7	7	-37
CCOC(=O)c1cc(-c2ccc(/C=N\n3cnnc3)o2)ccc1Cl	i	-6	0	-1
O=C1/C(=C\c2ccc(O)cc2)SC(=S)N1/N=C/c1ccc(O)cc1	i	77*	-51	6

Screens as filed in PubChem BioAssay.
